Assay [1] concerns SH-SY5Y. Kind of assay: Neuroprotective activity against NMDA-induced cell death in human SH-SY5Y cells at 5 uM incubated for 24 hrs by MTT assay. Format: functional, cell-based. Summed up:
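SH-SY5Y neuroblastoma cells are incubated 24 h with NMDA 250 μM and compound at 0.1, 0.5, 1.0 or 5.0 μM. Memantine serves as positive control. Read-out is % cell viability, mean ± SD of three independent experiments.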
For orientation: Tetrazolium dyes change colour on reduction, which living cells bring about.

Assay [2] has as its target Sigma non-opioid intracellular receptor 1 (Homo sapiens, UniProt Q99720). As to the kind of experiment: Displacement of [3H]-pentazocine from human Sigma 1 receptor by radioligand displacement assay. Summed up:
(§1)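 S1R labelled selectively with [3H]-(+)pentazocine in a radioligand displacement assay. Affinity is expressed as inhibition constant (Ki).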

The target in assay [3] is Sigma intracellular receptor 2 (Homo sapiens, UniProt Q5BJF2). As to the kind of experiment: Displacement of [3H]-ditolylguanidine from human Sigma 2 receptor by radioligand displacement assay. Summed up:
(§2)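 Radioligand displacement with [3H]-ditolylguanidine as the S2R label. Cold (+)-pentazocine is included to mask S1R sites. Results are reported as Ki.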

For assay [4], the system named is SH-SY5Y. As to the kind of experiment: Neuroprotective activity against rotenone-induced cell death in human SH-SY5Y cells at 1 uM incubated for 24 hrs by MTT assay. Format: functional, cell-based. Summed up: (§3)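 Rotenone 25 μM is the toxic insult to SH-SY5Y cells, with test compound at 1.0 or 5.0 μM. Protection is reported as % cell viability, mean ± SD of three independent experiments.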

The target of assay [5] is Sigma non-opioid intracellular receptor 1 (Cavia porcellus, UniProt Q60492). Kind of assay: Displacement of [3H](+)-pentazocine from sigma 1 receptor in guinea pig brain cortex membranes after 150 mins by scintillation counting analysis. Format: cell membranes. Summed up: as §1
The subject of assay [6] is SH-SY5Y. As to the kind of experiment: Neuroprotective activity against rotenone-induced cell death in human SH-SY5Y cells at 5 uM in presence of PB212 incubated for 24 hrs by MTT assay. Format: functional, cell-based. Summed up:
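SH-SY5Y cells receive rotenone 25 μM plus the S1R antagonist PB212 (5 μM) and compound at 1.0 or 5.0 μM. Output is % cell viability, mean ± SD of three independent experiments.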

The nature of assay [7]: Displacement of [3H][…]-DTG from sigma 2 receptor in guinea pig brain cortex membranes after 150 mins by liquid scintillation counter method. It is filed as cell membranes, Cavia porcellus. Summed up: as §2
The subject of assay [8] is SH-SY5Y. Kind of assay: Neuroprotective activity against NMDA-induced cell death in human SH-SY5Y cells at 0.1 to 0.5 uM incubated for 24 hrs by MTT assay relative to control. It is filed as functional.
Assay [9] concerns SH-SY5Y. As to the kind of experiment: Neuroprotective activity against NMDA-induced cell death in human SH-SY5Y cells at 0.5 to 1 uM incubated for 24 hrs by MTT assay relative to control. Format: functional.
Assay [10] deals with SH-SY5Y. Kind of assay: Neuroprotective activity against rotenone-induced cell death in human SH-SY5Y cells at 5 uM incubated for 24 hrs by MTT assay. It is filed as functional, cell-based. Summed up:
as §3

Assay [11] is filed under the species Cavia porcellus. As to the kind of experiment: Selectivity index, ratio of Ki for sigma 1 receptor in guinea pig brain cortex membranes to Ki for sigma 2 receptor in guinea pig brain cortex membranes. Format: cell membranes.
The subject of assay [12] is SH-SY5Y. Kind of assay: Neuroprotective activity against oligomycin-induced cell death in human SH-SY5Y cells at 5 uM incubated for 24 hrs by MTT assay relative to control. It is filed as functional. Summed up:
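SH-SY5Y cells were exposed to oligomycin (2.5 μM) as the toxic stimulus in the presence of test compound. Protection was scored as % cell viability.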

In assay [13] the test system is SH-SY5Y. As to the kind of experiment: Neuroprotective activity against NMDA-induced cell death in human SH-SY5Y cells at 0.1 uM in presence of PB212 incubated for 24 hrs by MTT assay. It is filed as functional, cell-based. Summed up: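 SH-SY5Y cells are exposed to NMDA 250 μM together with compound at 0.1 μM. This is done with and without the S1R antagonist PB212 (5 μM). Data are % cell viability, mean ± SD of three independent experiments.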

The target of assay [14] is T1, Glutamate NMDA receptor (Rattus norvegicus) (UniProt P35439+Q00959+Q00960+Q00961+Q62645+Q8VHN2+Q9R1M7). As to the kind of experiment: Negative allosteric modulator of NMDA receptor assessed as NMDA-induced current in Sprague-Dawley rat Primary cortical neuron at 10 uM by whole cell patch clamp method relative to control. Format: cell-based. As to conditions: Cortical neurone. Summed up: (§4)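 Whole-cell patch clamp on cortical neurons in primary culture. Currents are evoked by NMDA 100 μM plus glycine 1 μM, with the compound applied at increasing concentrations. The effect is expressed as % of the control current, mean ± SE of n cells.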

Assay [15] deals with T1, Glutamate NMDA receptor (Rattus norvegicus). Kind of assay: Negative allosteric modulator of NMDA receptor assessed as NMDA-induced current in Sprague-Dawley rat Primary cortical neuron at 1 uM by whole cell patch clamp method relative to control. Format: cell-based. As to conditions: Cortical neurone. Summed up: as §4
In general terms: Patch clamp records ionic current or voltage across a cell membrane.

For assay [16] the target is unchanged. As to the kind of experiment: Negative allosteric modulator of NMDA receptor assessed as NMDA-induced current in Sprague-Dawley rat Primary cortical neuron at 0.1 uM by whole cell patch clamp method relative to control. Format: cell-based. As to conditions: Cortical neurone. Summed up: as §4

Calls of active or inactive are those of the source. The calls are words filed in the database; no cut-off is given here.

The record followed here is ChEMBL document CHEMBL4613319, “Novel Dithiolane-Based Ligands Combining Sigma and NMDA Receptor Interactions as Potential Neuroprotective Agents” (ACS Med Chem Lett, 2020).

Sequence of Sigma intracellular receptor 2 (Q5BJF2 whole entry): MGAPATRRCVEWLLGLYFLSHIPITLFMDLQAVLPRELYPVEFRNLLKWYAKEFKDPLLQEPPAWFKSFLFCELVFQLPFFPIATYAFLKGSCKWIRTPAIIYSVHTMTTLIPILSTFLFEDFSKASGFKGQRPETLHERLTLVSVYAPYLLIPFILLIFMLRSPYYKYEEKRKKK
Sequence of Sigma non-opioid intracellular receptor 1 (Homo sapiens, UniProt Q99720) (Q99720 whole entry): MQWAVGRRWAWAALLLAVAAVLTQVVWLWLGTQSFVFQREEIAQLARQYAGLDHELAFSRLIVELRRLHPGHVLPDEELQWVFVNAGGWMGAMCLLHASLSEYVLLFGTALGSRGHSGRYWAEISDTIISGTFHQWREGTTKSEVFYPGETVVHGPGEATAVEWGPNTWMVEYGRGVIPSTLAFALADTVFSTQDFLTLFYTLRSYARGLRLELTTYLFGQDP
Sequence of Sigma non-opioid intracellular receptor 1 (Cavia porcellus, UniProt Q60492) (Q60492 whole entry): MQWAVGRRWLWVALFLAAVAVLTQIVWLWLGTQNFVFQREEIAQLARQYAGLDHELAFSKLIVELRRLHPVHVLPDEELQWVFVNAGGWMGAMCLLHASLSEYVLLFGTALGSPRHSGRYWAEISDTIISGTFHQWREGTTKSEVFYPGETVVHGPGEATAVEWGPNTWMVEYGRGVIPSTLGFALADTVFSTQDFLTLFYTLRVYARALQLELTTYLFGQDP

Regarding `CC12CC3CC(C)(C1)CC(N)(C3)C2`, the result in assay [1] was inactive.
A word on the Ki: it is the equilibrium dissociation constant of an inhibitor or competing ligand from its target. On to `c1ccc(CC2CCN(C[C@H]3CS[C@@]4(CCCCc5ccccc54)S3)CC2)cc1`, for which the Ki worked out at 195 nM in assay [2] and 158 nM in assay [3].
The like results for `c1ccc(CC2CCN(CC3CSC4(S3)c3ccccc3-c3ccccc34)CC2)cc1` (configuration not stated) were, in that order, 54 nM and 71 nM.
With `c1ccc(CC2CCN(C[C@@H]3CS[C@@]4(CCCc5ccccc54)S3)CC2)cc1`, the Ki in assay [2] is 52 nM; in [3] it was 87 nM.
Taken in the same sequence, the figures for `c1ccc(CC2CCN(C[C@@H]3CS[C@@]4(CCCCc5ccccc54)S3)CC2)cc1` were 68 nM and 107 nM.
`O=C(O)C(=O)O.c1ccc(CC2CCN(CC3CSC4(CCCCC4)S3)CC2)cc1` (configuration not stated): the result in assay [4] was Active. In addition, the outcome in assay [1] and in assay [6] was inactive. Besides, the Ki is 12 nM in [5] and 5 nM in assay [7]. The compound further displayed an Activity in [8] of over 85%.
As to `CC1(C)SCC(CN2CCC(Cc3ccccc3)CC2)S1` (configuration not stated), the Ki was 2 nM in assay [2] and 0.59 nM in assay [3].
For the compound `O=C(O)C(=O)O.c1ccc(CN2CCN(CC3CSC4(CCCCC4)O3)CC2)cc1` (configuration not stated), the outcome in [4] and in [10] was Active. Also, the result in [1] and in [6] was inactive. The Ki in [5] came to 1.3 nM; in [7] it was 91 nM. For the same compound, the values for the Activity in [9] and in [12] were 72 - 75% and over 60%, respectively. Moreover, in assay [11], the Ratio Ki turned out to be 72.
As to `CC1(C)SCC(CN2CCN(Cc3ccccc3)CC2)S1` (configuration not stated), the inhibitory constant (Ki) came out at 0.6 nM in assay [2] and 3.3 nM in [3].
For `O=C(O)C(=O)O.c1ccc(CC2CCN(CC3CSCS3)CC2)cc1` (configuration not stated), the inhibitory constant (Ki) in assay [2] was determined as 0.5 nM; in [3] it was 12 nM. Also, the result in [1] was inactive. Further, the Activity in assay [9] is 72 - 75%.
Consider `c1ccc(CC2CCN(CC3CSC4(CCCCCC4)S3)CC2)cc1` (configuration not stated), for which the Ki in assay [2] is 1.7 nM; in assay [3], 8.1 nM.
On to `C[C@]1(c2ccccc2)SC[C@H](CN2CCC(Cc3ccccc3)CC2)S1`, for which the results for the Ki in assay [2] and in assay [3] were 68 nM and 85 nM, respectively.
In the case of `O=C(O)C(=O)O.O=C(O)C(=O)O.c1ccc(CN2CCN(CC3CSCS3)CC2)cc1` (configuration not stated), the Ki worked out at 2.1 nM in assay [2] and 90 nM in [3]. Moreover, the outcome in [4] was Active. Also, the result in assay [1], in assay [6] and in assay [13] was inactive. The compound also gave an Activity in assay [8] of over 85%.
Usually inhibition stands for the drop in the measured response relative to a control, in per cent. Turning to `O=C(O)C(=O)O.c1ccc(CN2CCN(CC3COC4(CCCCC4)O3)CC2)cc1` (configuration not stated), the inhibition worked out at 110% in assay [14], 18% in assay [15] and 34% in assay [16]. For the same compound, the result in [4] and in assay [10] was Active. The result in assay [1] and in assay [6] was inactive. Further, the Ratio Ki in assay [11] was 47. Further, in assay [7], affinity was put at a Ki of 35 nM. For the same compound, the Activity in assay [8] was over 85%.
As to `CC1(C)OCC(CN2CCC(Cc3ccccc3)CC2)O1` (configuration not stated), the results for the Ki in [2] and in assay [3] were 0.6 nM and 6.2 nM, respectively.
On to `c1ccc(CC2CCN(C[C@@H]3CS[C@]4(CCc5ccccc54)S3)CC2)cc1`, for which the Ki was 71 nM in assay [2] and 30 nM in [3].
Taken in the same sequence, the figures for `c1ccc(CC2CCN(C[C@@H]3CS[C@]4(CCCc5ccccc54)S3)CC2)cc1` were 129 nM and 93 nM.
On to `CC1(C)OCC(CN2CCN(Cc3ccccc3)CC2)O1` (configuration not stated), for which the Ki was 5.4 nM in assay [2] and 182 nM in assay [3].
For the compound `c1ccc(CC2CCN(CC3CSC4(CCCC4)S3)CC2)cc1` (configuration not stated), the inhibitory constant (Ki) amounted to 4.2 nM in [2] and 3 nM in assay [3].
Taken in the same sequence, the figures for `c1ccc(CC2CCN(C[C@H]3CS[C@]4(CCc5ccccc54)S3)CC2)cc1` were 107 nM and 65 nM.
The like results for `C[C@]1(c2ccccc2)SC[C@@H](CN2CCC(Cc3ccccc3)CC2)S1` were, in that order, 76 nM and 63 nM.
